Laboratory results: ChEMBL document CHEMBL3992509, “Discovery of a Highly Potent, Selective, and Metabolically Stable Inhibitor of Receptor-Interacting Protein 1 (RIP1) for the Treatment of Systemic Inflammatory Response Syndrome” (J Med Chem, 2017)
The source made the active and inactive calls. The calls are words filed in the database; no cut-off is given here.

What was measured:
[1] = Half life in human liver microsomes in presence of NADPH by LC-MS/MS analysis; assay type: ADME, microsome
[2] = Intrinsic clearance in human liver microsomes assessed per mg protein in presence of NADPH by LC-MS/MS analysis; assay type: ADME, microsome; details: read-out: CLH
[3] = Half life in mouse liver microsomes in presence of NADPH by LC-MS/MS analysis; assay type: ADME, microsome
[4] = Intrinsic clearance in mouse liver microsomes assessed per mg protein in presence of NADPH by LC-MS/MS analysis; assay type: ADME, microsome; details: read-out: CLH
[5] = target: T1, Receptor-interacting serine/threonine-protein kinase 1 (Homo sapiens, UniProt Q13546); test: Inhibition of recombinant GST-tagged RIP1 (unknown origin) after 4 hrs by ADP-Glo kinase assay
T1 sequence (Q13546 whole entry): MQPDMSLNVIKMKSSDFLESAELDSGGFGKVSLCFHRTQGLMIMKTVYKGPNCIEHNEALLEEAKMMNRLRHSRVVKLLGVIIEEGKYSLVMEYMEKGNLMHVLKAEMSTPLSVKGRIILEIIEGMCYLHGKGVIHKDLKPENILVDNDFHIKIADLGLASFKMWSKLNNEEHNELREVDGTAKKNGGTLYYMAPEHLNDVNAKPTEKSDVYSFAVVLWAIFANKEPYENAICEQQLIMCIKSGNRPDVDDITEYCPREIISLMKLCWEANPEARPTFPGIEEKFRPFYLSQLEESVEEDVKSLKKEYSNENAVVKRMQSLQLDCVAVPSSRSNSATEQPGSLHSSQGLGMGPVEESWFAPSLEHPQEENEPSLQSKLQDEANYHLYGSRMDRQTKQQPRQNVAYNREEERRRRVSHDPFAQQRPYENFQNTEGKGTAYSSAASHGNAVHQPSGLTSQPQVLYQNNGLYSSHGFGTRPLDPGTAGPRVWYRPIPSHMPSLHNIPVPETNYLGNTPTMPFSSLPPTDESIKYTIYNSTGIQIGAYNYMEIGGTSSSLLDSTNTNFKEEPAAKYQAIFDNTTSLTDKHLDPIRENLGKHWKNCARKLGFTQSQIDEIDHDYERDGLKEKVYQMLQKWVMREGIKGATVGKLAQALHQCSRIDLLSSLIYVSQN

[6] = target: Indoleamine 2,3-dioxygenase 1 (Homo sapiens, UniProt P14902); test: Inhibition of recombinant human IDO expressed in Escherichia coli assessed as reduction in kynurenine production at 200 uM using L-tryptophan as substrate after 3 hrs by methylene blue dye based assay
In short: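 Reaction mix: 50 mM MES pH 6.5, 20 mM ascorbate, 2250 U/mL catalase, 10 μM methylene blue, 200 μM L-Trp, 100 nM recombinant IDO, 200 μM compound or DMSO. Incubated 37 °C for 3 h; kynurenine colour read at 321 nm.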

[7] = test system: Mus musculus; test: Protection against TNFalpha-induced mortality in C57BL/6J mouse assessed as survival rate at 6 mg/kg, ip administered as single dose 17 mins before TNFalpha injection measured every 30 mins up to 60 hrs post TNFalpha injection (reference value: 50%); assay type: functional
[8] = test system: Mus musculus; test: Protection against TNFalpha-induced multiorgan damage in C57BL/6J mouse assessed as inhibition of TNFalpha-induced increase in IL-6 level at 6 mg/kg, ip administered as single dose 17 mins before TNFalpha injection measured 12 hrs post TNFalpha injection; assay type: functional, organism-based
In short: (§1)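 C57BL/6 mice given mTNFα IV, then a single 6 mg/kg IP compound dose 17 min before TNFα. Blood taken 12 h after TNFα for mIL-6 and mIL-1β.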

[9] = test system: Mus musculus; test: Protection against TNFalpha-induced multiorgan damage in C57BL/6J mouse assessed as inhibition of TNFalpha-induced increase in IL-1beta level at 6 mg/kg, ip administered as single dose 17 mins before TNFalpha injection measured 12 hrs post TNFalpha injection; assay type: functional, organism-based; in short: as §1
[10] = target: Receptor-interacting serine/threonine-protein kinase 3 (Homo sapiens) (UniProt Q9Y572); test: Inhibition of full length recombinant human N-terminal GST-tagged RIP3 expressed in baculovirus infected sf9 cells at 10 uM using MBP as substrate preincubated for 15 mins followed by MBP/ATP mixture addition measured after 90 mins by ADP-Glo kinase assay
Chain of Receptor-interacting serine/threonine-protein kinase 3 (Homo sapiens) (Q9Y572 whole entry, looked up): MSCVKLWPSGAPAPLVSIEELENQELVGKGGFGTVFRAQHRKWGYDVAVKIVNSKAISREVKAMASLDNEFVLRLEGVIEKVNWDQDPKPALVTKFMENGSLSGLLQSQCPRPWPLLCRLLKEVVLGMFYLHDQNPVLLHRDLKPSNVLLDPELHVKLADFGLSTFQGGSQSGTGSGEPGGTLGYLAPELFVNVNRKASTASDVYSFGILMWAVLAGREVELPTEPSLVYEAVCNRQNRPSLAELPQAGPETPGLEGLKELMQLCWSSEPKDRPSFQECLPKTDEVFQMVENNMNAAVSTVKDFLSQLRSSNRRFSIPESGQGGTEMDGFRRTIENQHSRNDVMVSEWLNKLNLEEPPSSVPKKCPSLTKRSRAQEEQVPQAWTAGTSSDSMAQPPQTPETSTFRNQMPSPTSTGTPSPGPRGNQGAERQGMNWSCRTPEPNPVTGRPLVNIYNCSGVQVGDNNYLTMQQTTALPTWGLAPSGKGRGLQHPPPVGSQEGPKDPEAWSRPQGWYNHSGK

Chain of Indoleamine 2,3-dioxygenase 1 (P14902 whole entry): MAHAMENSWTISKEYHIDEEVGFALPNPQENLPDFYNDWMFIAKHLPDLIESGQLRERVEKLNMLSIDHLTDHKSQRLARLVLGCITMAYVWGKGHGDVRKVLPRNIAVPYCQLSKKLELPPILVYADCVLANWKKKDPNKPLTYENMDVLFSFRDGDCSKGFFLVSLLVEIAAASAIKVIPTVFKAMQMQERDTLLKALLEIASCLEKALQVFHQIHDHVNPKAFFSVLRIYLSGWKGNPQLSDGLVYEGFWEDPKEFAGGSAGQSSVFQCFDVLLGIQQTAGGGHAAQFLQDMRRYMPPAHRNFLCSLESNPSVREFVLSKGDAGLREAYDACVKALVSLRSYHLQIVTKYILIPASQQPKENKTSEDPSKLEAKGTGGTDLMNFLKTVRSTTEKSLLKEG

| SMILES | half-life [1] | microsomal CLint [2] | half-life [3] | microsomal CLint [4] | further results |
| --- | --- | --- | --- | --- | --- |
| CCC(C)(C)C(=O)N(O)Cc1ccc(F)cc1 | 178 min | 3.9 µL/min/mg | 24.1 min | 28.8 µL/min/mg | – |
| CCC(C)(C)C(=O)N(O)Cc1ccc(F)cc1F | 198 min | 3.5 µL/min/mg | 23.2 min | 29.9 µL/min/mg | – |
| CN1C(=O)C(Cc2c[nH]c3ccccc23)NC1=S (stereo not drawn) [NECROSTATIN] | – | – | – | – | IC50 [5]: 760 nM; inhibition (INH) [6]: Active; survival at 6 mg/kg [7]: 60%; inhibition [8]: Active; inhibition [9]: Active; inhibition [10]: inactive |
| CCC(C)(C)C(=O)NC(CO)c1ccccc1 (stereo not drawn) | > 200 min | – | – | – | – |
| CCC(C)(C)C(=O)N(O)Cc1ccc(F)c(F)c1 | 107 min | 6.5 µL/min/mg | 11.3 min | 61.4 µL/min/mg | – |
| CCC(C)(C)C(=O)N(O)Cc1ccc(F)c(F)c1F | 52.9 min | 13.1 µL/min/mg | 13.9 min | 49.9 µL/min/mg | – |
| CCC(C)(C)C(=O)NCc1ccccc1 | > 200 min | – | – | – | – |
| CCC(C)(C)C(=O)NC(C)c1ccccc1 (stereo not drawn) | > 200 min | – | – | – | – |
| CCC(C)(C)C(=O)N(O)Cc1cc(F)cc(F)c1F | 66.6 min | 10.4 µL/min/mg | 9.21 min | 75.3 µL/min/mg | – |
| CCC(C)(C)C(=O)N(O)Cc1cc(F)c(F)c(F)c1 | 66 min | 10.5 µL/min/mg | 7.89 min | 87.8 µL/min/mg | – |
